The compounds below were run on Rattus norvegicus (assay: Relative potency required for antihypertensive activity in spontaneous hypertensive rats after oral administration).
Assay type: functional
Summary of the method: (§1)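 Male SH rats (Okamoto strain), 250-380 g, groups of four to eight, dosed orally. Systolic pressure by tail cuff at 35 °C ambient, before and 2 h after dosing. ED20 = dose lowering systolic pressure 20%, corrected for placebo controls; from log dose vs Δ% regression; relative potency vs labetalol (=1.0).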

For `C#CC(C)(C)NCC(O)COc1ccccc1/C=C/c1cc(C)no1.Cl` (centres undefined), which Relative potency is on record?
Its Relative potency is about 1.

How did the Relative potency turn out when `Cc1cc(/C=C/c2ccccc2OCC(O)CNC(C)C)no1.Cl` (centres undefined) was run?
Its Relative potency is 1.

`CC(CCc1ccccc1)NCC(O)c1ccc(O)c(C(N)=O)c1` (centres undefined) [LABETALOL] was tested. Which Relative potency did it give?
Its Relative potency is 1.

Each compound was assayed on Rattus norvegicus (assay: Relative potency required for hypotensive activity in anesthetized rat).
Assay type: functional
Summary of the method: (§2)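 Male Sprague-Dawley rats, 230-280 g, anesthetized with urethane 1.78 g/kg ip; groups of two to five. Compound given iv. Mean carotid arterial pressure recorded by transducer. ED20 = dose lowering mean carotid pressure by 20%; 95% confidence limits; relative potency versus labetalol (=1.0).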

For `Cc1noc(/C=C/c2ccccc2OCC(O)CNC(C)(C)C)c1[N+](=O)[O-]` (centres undefined), which Relative potency is on record?
Its Relative potency is about 5.2.

`Cc1noc(/C=C/c2ccccc2OCC(O)CNC(C)(C)C)c1C` (centres undefined) was tested. Which Relative potency did it give?
Its Relative potency is about 7.6.

With `COc1ccc(CC(C)NCC(O)COc2ccccc2/C=C/c2cc(C)no2)cc1OC` (centres undefined) as the compound, how does the Relative potency read?
The Relative potency was about 2.4.

How did the Relative potency turn out when `Cc1cc(/C=C/c2ccccc2OCC(O)CNC(C)C)on1` (centres undefined) was run?
The Relative potency was 8.

For `Cc1noc(/C=C/c2ccccc2OCC(O)CNC(C)(C)C)c1Cl` (centres undefined), which Relative potency is on record?
The Relative potency was about 5.2.

With `CC(C)NCC(O)COc1ccccc1/C=C/c1cc(Cl)no1` (centres undefined) as the compound, how does the Relative potency read?
The Relative potency was 7.6.

`CCc1cc(/C=C/c2ccccc2OCC(O)CNC(C)(C)C)on1.Cl` (centres undefined) was tested. Which Relative potency did it give?
Its Relative potency is 5.6.

Which Relative potency does the source give for `C#CC(C)(C)NCC(O)COc1ccccc1/C=C/c1cc(C)no1.Cl` (centres undefined) here?
Its Relative potency is 4.2.

How did the Relative potency turn out when `Cc1cc(/C=C/c2ccccc2OCC(O)CNC(C)C)no1.Cl` (centres undefined) was run?
Its Relative potency is about 2.4.

How did the Relative potency turn out when `CC(CCc1ccccc1)NCC(O)c1ccc(O)c(C(N)=O)c1` (centres undefined) [LABETALOL] was run?
Its Relative potency is 1.

Each compound was assayed on Rattus norvegicus (assay: Dose required for inhibition of L-phenylephrine-induced pressor response in pithed rats after intravenous administration).
Assay type: functional
Summary of the method: (§3)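 Pithed male Sprague-Dawley rats, 200-240 g, amobarbital 120 mg/kg ip, artificially ventilated; three to five per dose. l-Phenylephrine 1.47 μg/kg iv before and 5 min after iv compound; carotid pressure recorded. ED50 = dose halving phenylephrine pressor rise; 95% confidence limits; relative potency vs labetalol (=1.0).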

Which ED50 does the source give for `CC(CCc1ccccc1)NCC(O)c1ccc(O)c(C(N)=O)c1` (centres undefined) [LABETALOL] here?
Its ED50 is 0.47 mg/kg.

These compounds were tested on Rattus norvegicus (assay: Dose required for antihypertensive activity in spontaneous hypertensive rats after oral administration).
Assay type: functional
Summary of the method: as §1

For `Cc1noc(/C=C/c2ccccc2OCC(O)CNC(C)(C)C)c1[N+](=O)[O-]` (centres undefined), which ED20 is on record?
The ED20 was over 21.5 mg/kg.

For `Cc1noc(/C=C/c2ccccc2OCC(O)CNC(C)(C)C)c1C` (centres undefined), which ED20 is on record?
The ED20 was over 21.5 mg/kg.

For `COc1ccc(CC(C)NCC(O)COc2ccccc2/C=C/c2cc(C)no2)cc1OC` (centres undefined), which ED20 is on record?
The ED20 was over 21.5 mg/kg.

Which ED20 does the source give for `Cc1cc(/C=C/c2ccccc2OCC(O)CNC(C)C)on1` (centres undefined) here?
The ED20 was over 21.5 mg/kg.

With `Cc1noc(/C=C/c2ccccc2OCC(O)CNC(C)(C)C)c1Cl` (centres undefined) as the compound, how does the ED20 read?
Its ED20 is over 21.5 mg/kg.

With `CC(C)NCC(O)COc1ccccc1/C=C/c1cc(Cl)no1` (centres undefined) as the compound, how does the ED20 read?
Its ED20 is over 21.5 mg/kg.

How did the ED20 turn out when `CCc1cc(/C=C/c2ccccc2OCC(O)CNC(C)(C)C)on1.Cl` (centres undefined) was run?
Its ED20 is over 21.5 mg/kg.

Which ED20 does the source give for `C#CC(C)(C)NCC(O)COc1ccccc1/C=C/c1cc(C)no1.Cl` (centres undefined) here?
The ED20 was about 46.4 mg/kg.

With `Cc1cc(/C=C/c2ccccc2OCC(O)CNC(C)C)no1.Cl` (centres undefined) as the compound, how does the ED20 read?
The ED20 was about 46.4 mg/kg.

`CC(C)(C)NCC(O)COc1ccccc1/C=C/c1cc(C(C)(C)C)no1.Cl` (centres undefined) was tested. Which ED20 did it give?
The ED20 was over 46.4 mg/kg.

Which ED20 does the source give for `CC(CCc1ccccc1)NCC(O)c1ccc(O)c(C(N)=O)c1` (centres undefined) [LABETALOL] here?
Its ED20 is 47.7 mg/kg.

Species: Rattus norvegicus
Assay: Relative potency required for inhibition of L-phenylephrine-induced pressor response in pithed rats
Assay type: functional
Summary of the method: as §3

With `CC(CCc1ccccc1)NCC(O)c1ccc(O)c(C(N)=O)c1` (centres undefined) [LABETALOL] as the compound, how does the Relative potency read?
The Relative potency was 1.

The compounds below were run on Rattus norvegicus (assay: Dose required for hypotensive activity in anesthetized rat after intravenous administration).
Assay type: functional
Summary of the method: as §2

Which ED20 does the source give for `Cc1noc(/C=C/c2ccccc2OCC(O)CNC(C)(C)C)c1[N+](=O)[O-]` (centres undefined) here?
Its ED20 is about 1 mg/kg.

Which ED20 does the source give for `Cc1noc(/C=C/c2ccccc2OCC(O)CNC(C)(C)C)c1C` (centres undefined) here?
Its ED20 is about 0.68 mg/kg.

Which ED20 does the source give for `COc1ccc(CC(C)NCC(O)COc2ccccc2/C=C/c2cc(C)no2)cc1OC` (centres undefined) here?
Its ED20 is about 2.15 mg/kg.

With `Cc1cc(/C=C/c2ccccc2OCC(O)CNC(C)C)on1` (centres undefined) as the compound, how does the ED20 read?
The ED20 was about 0.65 mg/kg.

How did the ED20 turn out when `Cc1noc(/C=C/c2ccccc2OCC(O)CNC(C)(C)C)c1Cl` (centres undefined) was run?
The ED20 was about 1 mg/kg.

`CCc1cc(/C=C/c2ccccc2OCC(O)CNC(C)(C)C)on1.Cl` (centres undefined) was tested. Which ED20 did it give?
Its ED20 is 0.93 mg/kg.

How did the ED20 turn out when `C#CC(C)(C)NCC(O)COc1ccccc1/C=C/c1cc(C)no1.Cl` (centres undefined) was run?
Its ED20 is about 1.25 mg/kg.

How did the ED20 turn out when `Cc1cc(/C=C/c2ccccc2OCC(O)CNC(C)C)no1.Cl` (centres undefined) was run?
The ED20 was about 2.15 mg/kg.

`CC(C)(C)NCC(O)COc1ccccc1/C=C/c1cc(C(C)(C)C)no1.Cl` (centres undefined) was tested. Which ED20 did it give?
The ED20 was over 1 mg/kg.

`CC(CCc1ccccc1)NCC(O)c1ccc(O)c(C(N)=O)c1` (centres undefined) [LABETALOL] was tested. Which ED20 did it give?
The ED20 was 5.2 mg/kg.

The compounds below were run on Rattus norvegicus (assay: Dose of compound required for hypotensive activity in anesthetized rat).
Assay type: functional
Summary of the method: as §2

Which ED20 does the source give for `CC(C)NCC(O)COc1ccccc1/C=C/c1cc(Cl)no1` (centres undefined) here?
Its ED20 is 0.68 mg/kg.

What follows are compounds tested on Rattus norvegicus (assay: Dose required for inhibition of isoproterenol-induced tachycardia in pithed rat after intravenous administration).
Assay type: functional
Summary of the method: (§4)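 Male Sprague-Dawley rats, 200-240 g, anesthetized with amobarbital 120 mg/kg ip, pithed and ventilated via tracheal cannula; groups of two to five. Isoproterenol 0.1 μg/kg iv given before and 5 min after iv compound; heart rate by rate meter. ED50 = dose halving tachycardia; 95% confidence limits; relative potency vs labetalol (=1.0).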

Which ED50 does the source give for `Cc1noc(/C=C/c2ccccc2OCC(O)CNC(C)(C)C)c1[N+](=O)[O-]` (centres undefined) here?
Its ED50 is about 0.0681 mg/kg.

Which ED50 does the source give for `Cc1noc(/C=C/c2ccccc2OCC(O)CNC(C)(C)C)c1C` (centres undefined) here?
The ED50 was about 0.0215 mg/kg.

With `COc1ccc(CC(C)NCC(O)COc2ccccc2/C=C/c2cc(C)no2)cc1OC` (centres undefined) as the compound, how does the ED50 read?
The ED50 was about 0.464 mg/kg.

Which ED50 does the source give for `Cc1cc(/C=C/c2ccccc2OCC(O)CNC(C)C)on1` (centres undefined) here?
The ED50 was 0.006 mg/kg.

Which ED50 does the source give for `Cc1noc(/C=C/c2ccccc2OCC(O)CNC(C)(C)C)c1Cl` (centres undefined) here?
The ED50 was 0.014 mg/kg.

Which ED50 does the source give for `CC(C)NCC(O)COc1ccccc1/C=C/c1cc(Cl)no1` (centres undefined) here?
The ED50 was 0.0464 mg/kg.

For `CCc1cc(/C=C/c2ccccc2OCC(O)CNC(C)(C)C)on1.Cl` (centres undefined), which ED50 is on record?
The ED50 was about 0.0215 mg/kg.

For `C#CC(C)(C)NCC(O)COc1ccccc1/C=C/c1cc(C)no1.Cl` (centres undefined), which ED50 is on record?
The ED50 was about 0.0681 mg/kg.

Which ED50 does the source give for `Cc1cc(/C=C/c2ccccc2OCC(O)CNC(C)C)no1.Cl` (centres undefined) here?
The ED50 was 0.0034 mg/kg.

Which ED50 does the source give for `CC(C)(C)NCC(O)COc1ccccc1/C=C/c1cc(C(C)(C)C)no1.Cl` (centres undefined) here?
The ED50 was about 0.0215 mg/kg.

For `CC(CCc1ccccc1)NCC(O)c1ccc(O)c(C(N)=O)c1` (centres undefined) [LABETALOL], which ED50 is on record?
The ED50 was 0.14 mg/kg.

Each compound was assayed on Rattus norvegicus (assay: Relative potency required for inhibition of isoproterenol-induced tachycardia in pithed rat after intravenous administration).
Assay type: functional
Summary of the method: as §4

For `Cc1noc(/C=C/c2ccccc2OCC(O)CNC(C)(C)C)c1[N+](=O)[O-]` (centres undefined), which Relative potency is on record?
Its Relative potency is about 2.1.

How did the Relative potency turn out when `Cc1noc(/C=C/c2ccccc2OCC(O)CNC(C)(C)C)c1C` (centres undefined) was run?
Its Relative potency is about 6.5.

`COc1ccc(CC(C)NCC(O)COc2ccccc2/C=C/c2cc(C)no2)cc1OC` (centres undefined) was tested. Which Relative potency did it give?
Its Relative potency is about 3.

How did the Relative potency turn out when `Cc1cc(/C=C/c2ccccc2OCC(O)CNC(C)C)on1` (centres undefined) was run?
The Relative potency was 23.3.

`Cc1noc(/C=C/c2ccccc2OCC(O)CNC(C)(C)C)c1Cl` (centres undefined) was tested. Which Relative potency did it give?
The Relative potency was 10.

How did the Relative potency turn out when `CC(C)NCC(O)COc1ccccc1/C=C/c1cc(Cl)no1` (centres undefined) was run?
The Relative potency was 3.

For `CCc1cc(/C=C/c2ccccc2OCC(O)CNC(C)(C)C)on1.Cl` (centres undefined), which Relative potency is on record?
Its Relative potency is about 6.5.

How did the Relative potency turn out when `C#CC(C)(C)NCC(O)COc1ccccc1/C=C/c1cc(C)no1.Cl` (centres undefined) was run?
Its Relative potency is about 2.1.

`Cc1cc(/C=C/c2ccccc2OCC(O)CNC(C)C)no1.Cl` (centres undefined) was tested. Which Relative potency did it give?
The Relative potency was 41.2.

`CC(C)(C)NCC(O)COc1ccccc1/C=C/c1cc(C(C)(C)C)no1.Cl` (centres undefined) was tested. Which Relative potency did it give?
The Relative potency was about 6.5.

How did the Relative potency turn out when `CC(CCc1ccccc1)NCC(O)c1ccc(O)c(C(N)=O)c1` (centres undefined) [LABETALOL] was run?
Its Relative potency is 1.
